How the values were obtained:
[1] = test system: Mus musculus; assay: Antinociceptive activity was assessed using the mouse abdominal irritant test (MAIT), at a dose of 150 uM/Kg (po); assay type: functional, Abdomen
How it was run: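 Mice were dosed orally, 15 mice per compound, in the abdominal irritant test for antinociception, and watched for convulsions.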

[2] = target: T1, Delta-type opioid receptor (Homo sapiens, UniProt P41143); assay: Effective concentration against stimulation of [35S]GTP-gamma-S, binding in CHO cells transfected with the human opioid receptor delta 1; assay type: functional, cell-based
T1 sequence (P41143 whole entry): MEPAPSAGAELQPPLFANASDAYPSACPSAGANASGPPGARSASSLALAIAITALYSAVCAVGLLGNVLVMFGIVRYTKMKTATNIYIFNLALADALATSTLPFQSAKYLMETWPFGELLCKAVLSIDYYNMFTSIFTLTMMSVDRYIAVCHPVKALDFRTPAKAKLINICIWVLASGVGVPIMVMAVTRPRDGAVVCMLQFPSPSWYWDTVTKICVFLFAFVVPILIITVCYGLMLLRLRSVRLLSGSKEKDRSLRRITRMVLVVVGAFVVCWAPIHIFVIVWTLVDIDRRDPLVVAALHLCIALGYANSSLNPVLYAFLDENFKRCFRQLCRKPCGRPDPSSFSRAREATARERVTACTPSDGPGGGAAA
How it was run: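 Agonist function was read as compound-stimulated [35S]GTPγS binding in CHO cells transfected with the human δ opioid receptor. The method was adapted from one used for bradykinin receptor signal transduction.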

[3] = target: T1, Delta-type opioid receptor; assay: Binding affinity for delta opioid receptor
[4] = target: Mu-type opioid receptor (Homo sapiens, UniProt P35372); assay: Binding affinity for mu opioid receptor
Sequence of Mu-type opioid receptor (P35372 whole entry): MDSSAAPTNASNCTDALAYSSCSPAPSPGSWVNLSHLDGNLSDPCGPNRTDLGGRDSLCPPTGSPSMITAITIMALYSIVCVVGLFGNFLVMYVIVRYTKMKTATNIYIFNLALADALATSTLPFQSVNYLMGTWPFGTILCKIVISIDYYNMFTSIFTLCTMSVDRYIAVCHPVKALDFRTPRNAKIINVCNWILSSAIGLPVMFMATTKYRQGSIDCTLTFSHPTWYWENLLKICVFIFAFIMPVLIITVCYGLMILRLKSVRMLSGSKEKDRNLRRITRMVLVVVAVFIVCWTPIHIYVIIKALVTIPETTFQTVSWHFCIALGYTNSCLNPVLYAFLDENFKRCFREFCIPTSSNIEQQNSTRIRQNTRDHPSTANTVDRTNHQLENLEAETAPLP

[5] = target: T1, Delta-type opioid receptor; assay: Efficacy relative to stimulation of [35S]GTP-gamma-S, binding by SNC80 was calculated for human delta opioid receptor; assay type: functional

| SMILES | Inhibition [1] | EC50 [2] | Ki [3] | Ki [4] | Relative efficacy [5] |
| --- | --- | --- | --- | --- | --- |
| CCN(CC)C(=O)c1ccc(C(=C2CC3CCC(C2)N3Cc2ccc3c(c2)OCO3)c2ccccc2)cc1 | 40% | 0.2 nM | 0.01 nM | 22.4 nM | – |
| CCN(CC)C(=O)c1ccc(C(=C2CC3CCC(C2)N3C)c2cccc(OC)c2)cc1 | – | 65 nM | 5.9 nM | 693 nM | 0.87 |
| CCN(CC)C(=O)c1ccc(/C(=C2\C[C@H]3CC[C@@H](C2)N3)c2ccccc2)cc1 | 86.7% | 1.8 nM | 0.023 nM | 855 nM | 1.02 |
| CCN(CC)C(=O)c1ccc(/C(=C2/C[C@H]3CC[C@@H](C2)N3CCc2ccccc2)c2ccccc2)cc1 | 90% | 1390 nM | 42.1 nM | 317 nM | 0.88 |
| CCN(CC)C(=O)c1ccc(/C(=C2\C[C@H]3CC[C@@H](C2)N3C)c2ccccc2)cc1 | 80% | 153 nM | 5.7 nM | 2910 nM | 0.87 |
| CCN(CC)C(=O)c1ccc(C(=C2CC3CCC(C2)N3CC(=O)c2ccccc2)c2ccccc2)cc1 | – | 173 nM | 6.31 nM | 9640 nM | 0.68 |
| CC1CCCC(C)N1C(=O)c1ccc(/C(=C2\C[C@H]3CC[C@@H](C2)N3CCc2ccccc2)c2ccccc2)cc1 (stereo partly specified) | – | 10000 nM | 11 nM | 571 nM | – |
| CCCN(CCC)C(=O)c1ccc(C(=C2CC3CCC(C2)N3CCc2ccccc2)c2ccccc2)cc1 | – | 3560 nM | 7.39 nM | 644 nM | 0.82 |
| CCN(CC)C(=O)c1ccc(C(=C2CC3CCC(C2)N3CCc2cccs2)c2ccccc2)cc1 | – | 1350 nM | 13.1 nM | 1280 nM | 0.78 |
| CCN(CC)C(=O)c1ccc(C(=C2CC3CCC(C2)N3C)c2ccc(O)cc2)cc1 | – | 9 nM | 1.89 nM | 194 nM | 0.86 |
| CCN(CC)C(=O)c1ccc(C(=C2CC3CCC(C2)N3CCc2ccc(F)cc2)c2ccccc2)cc1 | 26.7% | 27 nM | 2.62 nM | 393 nM | 0.76 |
| O=C(c1ccc(C(=C2CC3CCC(C2)N3CCc2ccccc2)c2ccccc2)cc1)N1CCCC1 | – | 1460 nM | 24.1 nM | 276 nM | 0.86 |
| CCN(CC)C(=O)c1ccc(C(=C2CC3CCC(C2)N3CCc2ccccc2)c2cccc(OC)c2)cc1 | – | 218 nM | 1.36 nM | 417 nM | 0.8 |
| C=C(C)CN(CC)C(=O)c1ccc(/C(=C2\C[C@H]3CC[C@@H](C2)N3CCc2ccccc2)c2ccccc2)cc1 | 33% | 1080 nM | 2.94 nM | 229 nM | 0.9 |
| CCN(CC)C(=O)c1ccc(C(=C2CC3CCC(C2)N3C)c2ccc(OC)cc2)cc1 | – | 27 nM | 3.5 nM | 1500 nM | 0.85 |
| CCN(CCO)C(=O)c1ccc(C(=C2CC3CCC(C2)N3CCc2ccccc2)c2ccccc2)cc1 | – | 548 nM | 3.2 nM | 291 nM | 0.77 |

| SMILES | Inhibition [1] | EC50 [2] | Ki [3] | Ki [4] | Relative efficacy [5] |
| --- | --- | --- | --- | --- | --- |
| C=CCN1[C@@H]2CC[C@H]1C/C(=C(\c1ccccc1)c1ccc(C(=O)N(CC)CC)cc1)C2 | 100% | 0.5 nM | 0.025 nM | 322 nM | 1.05 |
| CCN(CC)C(=O)c1ccc(C(=C2CC3CCC(C2)N3CCCc2ccccc2)c2ccccc2)cc1 | 13.3% | 112 nM | 0.56 nM | 104 nM | 0.88 |
| CCN(CC)C(=O)c1ccc(C(=C2CC3CCC(C2)N3CCOc2ccccc2)c2ccccc2)cc1 | – | 623 nM | 0.38 nM | 630 nM | 0.84 |
| C=CCN1[C@@H]2CC[C@H]1C/C(=C(/c1ccccc1)c1ccc(C(=O)N(CC)CC)cc1)C2 | 100% | 177 nM | 0.32 nM | 4400 nM | 0.83 |
| CCN(CC)C(=O)c1ccc(/C(=C2\C[C@H]3CC[C@@H](C2)N3CCc2ccccc2)c2ccccc2)cc1 | 100% | 34 nM | 0.24 nM | 72.3 nM | 0.82 |
| CCN(CC)C(=O)c1ccc(C(=C2CC3CCC(C2)N3C)c2cccc(O)c2)cc1 | – | 3 nM | 0.6 nM | 727 nM | 0.87 |
| CCN(CC)C(=O)c1ccc(/C(=C2/C[C@H]3CC[C@@H](C2)N3C)c2ccccc2)cc1 | 90% | 149 nM | 4.5 nM | 9730 nM | 0.85 |
| CCN(CC)C(=O)c1ccc(C(=C2CC3CCC(C2)N3)c2ccc(O)cc2)cc1 | 26.7% | 5 nM | 0.58 nM | 442 nM | 0.96 |
| CCN(CC)C(=O)c1ccc(C(=C2CC3CCC(C2)N3CCC2CCCCC2)c2ccccc2)cc1 | – | 228 nM | 1.36 nM | 451 nM | 0.92 |
| O=C(c1ccc(C(=C2CC3CCC(C2)N3CCc2ccccc2)c2ccccc2)cc1)N1CCOCC1 | – | 350 nM | 35.2 nM | 237 nM | 0.76 |
| CC(C)N(C(=O)c1ccc(C(=C2CC3CCC(C2)N3CCc2ccccc2)c2ccccc2)cc1)C(C)C | – | 5040 nM | 49 nM | 103 nM | 0.92 |
| CCN(CC)C(=O)c1ccc(C(=C2CC3CCC(C2)N3CCc2c[nH]c3ccccc23)c2ccccc2)cc1 | – | 16 nM | 3.48 nM | 337 nM | 0.91 |
| CCCN1C2CCC1CC(=C(c1ccccc1)c1ccc(C(=O)N(CC)CC)cc1)C2 | 93.3% | 43 nM | 0.39 nM | 289 nM | 0.87 |
| CCN(CC)C(=O)c1ccc(/C(=C2/C[C@H]3CC[C@@H](C2)N3)c2ccccc2)cc1 | 86.7% | 53 nM | 0.36 nM | 2310 nM | 1 |
| COCCN(CCOC)C(=O)c1ccc(C(=C2CC3CCC(C2)N3CCc2ccccc2)c2ccccc2)cc1 | – | 403 nM | 16.6 nM | 294 nM | 0.71 |

Source: ChEMBL document CHEMBL1148435, “N,N-dialkyl-4-[(8-azabicyclo[3.2.1]-oct-3-ylidene)phenylmethyl]benzamides, potent, selective delta opioid agonists” (Bioorg Med Chem Lett, 2004)
